“Also recorded” adds a separate entry of the source.
Assays:
rat mGluR5 = rat mGluR5 (Rattus norvegicus, UniProt P31424); format: cell-based; conditions: for effect on IP1 levels / accumulation: in the absence of QA (agonist)
mGluR5 [1] = conditions: 10 mg/kg, mouse brain; cited from earlier work
mice [2] = assay: Novel open-field test; format: in vivo, mouse; conditions: for locomotor activity / amount of time spent in the center of the novel open-field: i.p. 15 minutes prior to testing; for locomotor activity: Figure 3A; for amount of time spent in the center of the novel open-field: Figure 3B
Summary of the method: (§1)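 Mice received test compound by ip injection 15 min before testing, with each compound compared against its own within-group vehicle cohort. Compounds were suspended in 2% ethanol, 10% Tween 80 and water; one reference NAM was instead dissolved in saline. Prototypical mGluR5 NAMs served as positive controls. There were 10–12 mice per dose, and data are means ± SEM analysed by one-way ANOVA with Bonferroni post hoc test.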

mice [3] = assay: Light-dark box test; format: in vivo, mouse; conditions: i.p. 15 minutes prior to testing; for proportion of time spent in the light compartment: Figure 3C; for number of compartment transitions: Figure 3D
Summary of the method: as §1

mice [4] = assay: Mouse models of anxiety-like behaviors; format: in vivo; conditions: for doses giving statistically significant effects consistent with anxiolysis: i.p., open-field and light-dark box tests
[5] = tested on: 63 additional receptors and ion channels; assay: Screening in 63 additional receptors and ion channels; format: binding; conditions: 100 nM; any of 63 additional receptors and ion channels
mGluR5 [6] = biological target: mGluR5 (Rattus norvegicus, UniProt P31424); assay: Displacement of [3H]1; format: binding; conditions: ratio of Ki values versus 1 (MPEP)
mGluR5 (Rattus norvegicus, UniProt P31424), sequence (P31424 21-1203): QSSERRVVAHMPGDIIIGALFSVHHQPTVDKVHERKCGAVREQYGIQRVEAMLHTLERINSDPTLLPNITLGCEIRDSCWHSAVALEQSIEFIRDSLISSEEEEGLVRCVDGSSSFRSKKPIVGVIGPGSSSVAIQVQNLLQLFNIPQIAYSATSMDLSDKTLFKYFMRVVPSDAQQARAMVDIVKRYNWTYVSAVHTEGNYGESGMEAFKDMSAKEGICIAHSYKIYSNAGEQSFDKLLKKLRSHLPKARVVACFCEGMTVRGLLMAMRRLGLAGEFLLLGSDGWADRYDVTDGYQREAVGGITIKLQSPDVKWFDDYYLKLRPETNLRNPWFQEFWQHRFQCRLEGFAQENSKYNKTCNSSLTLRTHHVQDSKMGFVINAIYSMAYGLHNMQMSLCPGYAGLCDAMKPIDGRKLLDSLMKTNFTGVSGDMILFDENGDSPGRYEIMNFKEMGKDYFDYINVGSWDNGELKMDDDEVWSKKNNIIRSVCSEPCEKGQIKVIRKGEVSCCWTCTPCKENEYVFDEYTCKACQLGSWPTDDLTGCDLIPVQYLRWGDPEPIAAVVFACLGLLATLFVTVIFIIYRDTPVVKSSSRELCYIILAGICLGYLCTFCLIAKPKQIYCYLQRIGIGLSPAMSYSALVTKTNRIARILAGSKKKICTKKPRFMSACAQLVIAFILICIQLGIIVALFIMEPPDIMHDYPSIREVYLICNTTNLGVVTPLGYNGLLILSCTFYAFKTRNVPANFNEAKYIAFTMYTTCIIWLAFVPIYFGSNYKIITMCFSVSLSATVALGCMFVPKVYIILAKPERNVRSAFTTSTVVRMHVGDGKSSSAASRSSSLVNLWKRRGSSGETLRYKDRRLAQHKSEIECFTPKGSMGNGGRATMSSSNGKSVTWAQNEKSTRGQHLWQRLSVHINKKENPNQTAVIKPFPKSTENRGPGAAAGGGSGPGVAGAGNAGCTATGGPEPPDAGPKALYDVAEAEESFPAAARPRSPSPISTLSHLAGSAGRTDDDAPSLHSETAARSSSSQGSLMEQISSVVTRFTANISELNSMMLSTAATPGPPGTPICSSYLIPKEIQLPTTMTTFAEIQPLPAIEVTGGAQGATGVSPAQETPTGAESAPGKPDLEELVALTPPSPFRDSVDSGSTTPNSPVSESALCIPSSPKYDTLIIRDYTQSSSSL

rat mGluR5, sequence (P31424 21-1203): as above

Row | Structure (SMILES) | effect on IP1 levels / accumulation (rat mGluR5) | mGluR5 receptor occupancy (mGluR5 [1]) | overall / locomotor activity at the highest tested doses (mice [2]) | locomotor activity (mice [2]) | amount of time spent in the center of the novel open-field (mice [2]) | proportion of time spent in the light compartment (mice [3]) | number of compartment transitions (mice [3]) | anxiolytic effects at the highest tested doses (mice [4]) | doses giving statistically significant effects consistent with anxiolysis (mice [4]) [mg/kg] | inhibition of binding at other targets [5] [%] | fold increase in mGluR5 binding affinity over compound 1 (mGluR5 [6]) | effect on IP1 levels (agonist) (rat mGluR5; agonist stimulation of mGluR5)
1 | Cc1cccc(C#Cc2ccccc2)n1 [Compound 1, 2-methyl-6-(phenylethynyl)pyridine, reference compound] | potently decreased IP1 levels from baseline; also recorded: dose-dependent inverse agonism | full | no corresponding loss of locomotor activity | dose-dependently increased | dose-dependently increased | dose-dependently increased | dose-dependently increased | loss of anxiolytic effects | 3 to 30 |  |  | 
2 | Cc1nc(C#Cc2cccnc2)cs1 [Compound 2, 3-((2-methyl-1,3-thiazol-4-yl)ethynyl)pyridine, reference compound] | potently decreased IP1 levels from baseline; also recorded: dose-dependent inverse agonism |  |  | dose-dependently increased | dose-dependently increased | dose-dependently increased | dose-dependently increased |  | 10 |  |  | 
3 | Cc1cccc(C#Cc2cc(F)cc(C#N)c2)n1 [Compound 7i] | potently decreased IP1 levels from baseline; also recorded: dose-dependent inverse agonism |  | no corresponding loss of locomotor activity | dose-dependently increased | dose-dependently increased | dose-dependently increased | dose-dependently increased | loss of anxiolytic effects | 0.3 | < 13 | approximately 24 fold | 
4 | N#Cc1cc(F)cc(C#Cc2cccc(C#N)n2)c1 [Compound 7j] | potently decreased IP1 levels from baseline; also recorded: dose-dependent inverse agonism |  | depression in overall activity | dose-dependently increased | dose-dependently increased | dose-dependently increased | dose-dependently increased | loss of anxiolytic effects | 0.1 to 0.3 |  |  | 
5 | N[C@@H](Cn1oc(=O)[nH]c1=O)C(=O)O [QA, quisqualic acid] |  |  |  |  |  |  |  |  |  |  |  | dose-dependently increased IP1 levels; also recorded: increased IP1 accumulation

— publication PMC3424002 (ACS medicinal chemistry letters, 2012)
